ChEMBL document CHEMBL1125322, “Stabilization of the N-terminal residues of luteinizing hormone-releasing hormone agonists and the effect on pharmacokinetics” (J Med Chem, 1992)
Square brackets hold non-standard residues; d marks the D form. Peptide text beside a SMILES is read from it. 1Nal = N[C@@H](Cc1cccc2ccccc12)C(=O)O; NMeF = CN[C@@H](Cc1ccccc1)C(=O)O; pGlu = O=C1CC[C@@H](C(=O)O)N1; NMeS = CN[C@@H](CO)C(=O)O

Tests used:
[1] = Compound was tested in vivo for clearance after iv administration in the rat; type: ADME, organism-based
Summary of the method: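 Rats received each compound as an iv bolus. Serum levels were measured by RIA using an antibody recognizing the C-terminal Leu-Arg-ProNHEt; one analogue was measured with an anti-[D-Lys6]LHRH antibody instead. Whole-body clearance was calculated as dose divided by the area under the concentration–time curve and expressed in mL/min per kg.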

[2] = Compound was tested in vitro for lumenal concentration in the rat jejunal sac to decrease by 50%.; type: ADME
Summary of the method: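 Peptides were incubated at 37 °C inside short closed segments of rat jejunum in oxygenated Ringer's buffer, pH 6.8. At set times, segments were removed from the bath and the lumenal contents were assayed for peptide by HPLC. T1/2 is the time, in min, for the lumenal concentration to fall by 50%.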

[3] = Compound was tested in vitro for chymotrypsin degradation; type: ADME
Summary of the method: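 Each peptide was mixed with chymotrypsin in 30 mM sodium phosphate/100 mM NaCl, pH 6.9 (enzyme at 5 µg/mL in the buffer before mixing, prewarmed to 37 °C) and incubated at 37 °C. Aliquots were taken at set intervals from 0.083 min up to 60 min and quenched in 3:7 acetonitrile/water. Degradation was followed chromatographically, and the half-life is given in min.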

Structure (SMILES) | clearance [1] | half-life [2] | half-life [3]
CCNC(=O)[C@@H]1CCCN1C(=O)[C@H](CCCN=C(N)N)NC(=O)[C@H](CC(C)C)NC(=O)[C@@H](CC(C)C)NC(=O)[C@H](Cc1ccc(O)cc1)NC(=O)[C@H](CO)NC(=O)[C@H](Cc1ccc(Cl)cc1)NC(=O)[C@H](Cc1c[nH]cn1)NC(=O)[C@@H]1CCC(=O)N1 | 7.6 mL/min/kg | 4.4 min | 
CCNC(=O)[C@@H]1CCCN1C(=O)[C@H](CCCN=C(N)N)NC(=O)[C@H](CC(C)C)NC(=O)[C@@H](CC(C)C)NC(=O)[C@H](Cc1ccc(O)cc1)NC(=O)[C@H](CO)NC(=O)[C@H](Cc1c[nH]c2ccccc12)NC(=O)[C@H](Cc1c[nH]cn1)NC(=O)CN(C)C(C)=O | 24 mL/min/kg | 60 min | 1 min
CCNC(=O)[C@@H]1CCCN1C(=O)[C@H](CCCN=C(N)N)NC(=O)[C@H](CC(C)C)NC(=O)[C@@H](CC(C)C)NC(=O)[C@H](Cc1ccc(O)cc1)NC(=O)[C@H](CO)NC(=O)[C@H](Cc1cccc2ccccc12)NC(=O)[C@H](Cc1c[nH]cn1)NC(=O)[C@@H]1CCC(=O)N1 ([pGlu]H[1Nal]SY[dL]LRP-NHEt) |  | 25 min | 
CCNC(=O)[C@@H]1CCCN1C(=O)[C@H](CCCNC(=N)N)NC(=O)[C@H](CC(C)C)NC(=O)[C@@H](CC(C)C)NC(=O)[C@H](Cc1ccc(O)cc1)NC(=O)[C@H](CO)NC(=O)[C@H](Cc1c[nH]c2ccccc12)NC(=O)[C@H](Cc1c[nH]cn1)NC(=O)[C@@H]1CCC(=O)N1 |  | 4 min | 
CCNC(=O)[C@@H]1CCCN1C(=O)[C@H](CCCN=C(N)N)NC(=O)[C@H](CC(C)C)NC(=O)[C@@H](CC(C)C)NC(=O)[C@H](Cc1ccc(O)cc1)NC(=O)[C@H](CO)NC(=O)[C@H](Cc1ccc(OC)cc1)NC(=O)[C@H](Cc1c[nH]cn1)NC(=O)[C@@H]1CCC(=O)N1 | 13.3 mL/min/kg | 14.9 min | 

More lines, now with the values ahead:

clearance [1] | half-life [2] | half-life [3] | Structure (SMILES)
 | > 90 min |  | CCNC(=O)[C@@H]1CCCN1C(=O)[C@H](CCCN=C(N)N)NC(=O)[C@H](CC(C)C)NC(=O)[C@@H](CC(C)C)NC(=O)[C@H](Cc1ccc(O)cc1)NC(=O)[C@H](CO)N(C)C(=O)[C@H](Cc1c[nH]c2ccccc12)NC(=O)[C@H](Cc1c[nH]cn1)NC(=O)[C@@H]1CCC(=O)N1 ([pGlu]HW[NMeS]Y[dL]LRP-NHEt)
28.3 mL/min/kg | 55 min | > 60 min | CCNC(=O)[C@@H]1CCCN1C(=O)[C@H](CCCN=C(N)N)NC(=O)[C@H](CC(C)C)NC(=O)[C@@H](Cc1c[nH]c2ccccc12)NC(=O)[C@H](Cc1ccc(O)cc1)NC(=O)[C@H](CO)N(C)C(=O)[C@H](Cc1c[nH]c2ccccc12)NC(=O)[C@H](Cc1c[nH]cn1)NC(=O)CN(C)C(C)=O
 | 39.1 min |  | CCNC(=O)[C@@H]1CCCN1C(=O)[C@H](CCCN=C(N)N)NC(=O)[C@H](CC(C)C)NC(=O)[C@@H](Cc1c[nH]c2ccccc12)NC(=O)[C@H](Cc1ccc(O)cc1)NC(=O)[C@H](CO)N(C)C(=O)[C@H](Cc1c[nH]c2ccccc12)NC(=O)[C@H](Cc1cnc[nH]1)NC(=O)[C@@H]1CCC(=O)N1
 | 10.8 min |  | CCNC(=O)[C@@H]1CCCN1C(=O)[C@H](CCCN=C(N)N)NC(=O)[C@H](CC(C)C)NC(=O)[C@@H](Cc1c[nH]c2ccccc12)NC(=O)[C@H](Cc1ccc(O)cc1)NC(=O)[C@H](CO)NC(=O)[C@H](Cc1c[nH]c2ccccc12)NC(=O)[C@H](Cc1ccccc1)NC(=O)[C@@H]1CCC(=O)N1 ([pGlu]FWSY[dW]LRP-NHEt)
 | 2.2 min |  | CCNC(=O)[C@@H]1CCCN1C(=O)[C@H](CCCN=C(N)N)NC(=O)[C@H](CC(C)C)NC(=O)[C@@H](CC(C)C)NC(=O)[C@H](Cc1ccc(O)cc1)NC(=O)[C@H](CO)NC(=O)[C@H](Cc1c[nH]c2ccccc12)NC(=O)[C@H](Cc1ccccc1)NC(=O)[C@@H]1CCC(=O)N1 ([pGlu]FWSY[dL]LRP-NHEt)
44.4 mL/min/kg | 44.4 min |  | CCNC(=O)[C@@H]1CCCN1C(=O)[C@H](CCCN=C(N)N)NC(=O)[C@H](CC(C)C)NC(=O)[C@@H](Cc1c[nH]c2ccccc12)NC(=O)[C@H](Cc1ccc(O)cc1)NC(=O)[C@H](CO)NC(=O)[C@H](Cc1c[nH]c2ccccc12)NC(=O)[C@H](Cc1ccccc1)N(C)C(=O)[C@@H]1CCC(=O)N1 ([pGlu][NMeF]WSY[dW]LRP-NHEt)
